RanGTP-Imp inh = inhibitors of RanGTP-importin-beta interaction, primary screen, biochemical, FRET, CFP-Ran, YFP-importin-beta, homogeneous; Ran GTPase (GTP-bound) - importin-beta complex; cell-free CFP-Ran/YFP-importin-beta FRET ratio; inhibition, % (test concentration not listed); 300,000 tested, 1.1% active; AID 2216, 2009;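 active = more than half of the replicate wells show a fall in the fluorescence ratio signal beyond about 16%, limit read from the data, passing the limit was not always enough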;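 also: 0% = DMSO wells and 100% = Ran loaded with GDP instead of GTP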
HMGR II inh = inhibitors of E. faecalis class II HMGR, primary screen, biochemical, Enterococcus faecalis; 190,000 tested, 0.41% active; inhibition, % at 10 µM; purified E. faecalis HMGR, NADPH absorbance 340 nm kinetic; AID 1066, 2008; HMG-CoA reductase (Enterococcus faecalis, mvaE);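 active = inhibition above a set limit, the median over all tested compounds plus 3 SD, cut at about 9.5% in these data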;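 also: enzyme runs in reverse so mevalonate oxidation gives rising NADPH absorbance; 0% = complete reaction with DMSO and 100% = background rate lacking mevalonate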
Runt-SMMHC FRET = inhibitors of RUNX1 Runt–CBFb-SMMHC binding, primary screen, biochemical, FRET, Cerulean-Runt, Venus-CBFb-SMMHC, uHTS; Cerulean-Runt/Venus-CBFb-SMMHC FRET ratio 530/480, 1 h; AID 1434, 2008; 220,000 tested, 0.74% active; Runt-related transcription factor 1 (Homo sapiens) + Core-binding factor subunit beta …; inhibition, % at 20 µM;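 active = mean inhibition across duplicate retests at 20 µM reaching about 50%, limit read from the data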;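 also: 0% = DMSO wells and 100% = wells with excess untagged CBFb-SMMHC; inhibitors lower the FRET ratio by blocking Runt binding to CBFb-SMMHC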
Wee1 stabilizer = Wee1 degradation inhibitors, primary screen, cell-based, HeLa, Wee1K328M-luciferase, luminescence. Wee1-like protein kinase (Homo sapiens), P30291. HeLa Luc-Wee1K328M stability; 100% = proteasome inhibitor MG132 effect. reporter increase, % at 5 µM. 220,000 tested, 1.2% active. AID 1321, 2008;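 active = activation above the mean of all tested compounds plus 3 SD, set per screening run, cut at about 8.8% in these data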;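 also: cells exposed to compound for 20 h before luminescence read; 0% = DMSO alone and 100% = MG132 at 30 µM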
Runt-CBFb FRET = inhibitors of RUNX1 Runt–CBFb binding, primary screen, biochemical, FRET, Cerulean-Runt, Venus-CBFb, uHTS; Runt-related transcription factor 1 (Homo sapiens) + Core-binding factor subunit beta …; Cerulean-Runt/Venus-CBFb FRET ratio 530/480, 1 h; inhibition, % at 20 µM; 220,000 tested, 0.46% active; AID 1496, 2009;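 active = inhibition over about 50% at 20 µM in the single-dose screen, limit read from the data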;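 also: 0% = DMSO wells and 100% = excess unlabeled CBFb competitor control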
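Reagent – Venus-CBFb binding partner, 100 nM · Assay system – Cerulean-tagged RUNX1 Runt domain (FRET donor) fusion protein · Input – 100 nM per protein · Incubation – two 1 h room-temperature incubations shielded from light · Measured by – FRET fluorescence · Medium – Tris buffer pH 7.5 with salts and BSA · Benchmarks – unlabeled CBFb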
PHOSPHO1 inh = PubChem AID 1565 | recombinant PHOSPHO1, absorbance phosphatase assay | 290,000 tested, 1.1% active | inhibition, % at 13.3 µM | Phosphoethanolamine/phosphocholine phosphatase (Homo sapiens), Q8TCT1; in the data active = inhibition above about 60%
Wee1 stab conf = Wee1 degradation inhibitors, confirmation, cell-based, HeLa, Wee1K328M-luciferase, luminescence, triplicate. AID 1410, 2008. HeLa Luc-Wee1K328M degradation; vehicle 0%, proteasome-blocked wells 100%. shares compounds with Wee1 stabilizer. 1,100 tested, 4% active. activation, % at 5 µM; in the data active = activation above about 8.9%
Active calls of the source: *; ? = inconclusive; . = no result shown. Hits are enriched below; roughly 3.4% of the tested compounds scored in any of these assays.

SMILES	RanGTP-Imp inh	HMGR II inh	Runt-SMMHC FRET	Wee1 stabilizer	Runt-CBFb FRET	PHOSPHO1 inh	Wee1 stab conf
O=C(C[n+]1ccc(C(=O)N/N=C/c2ccc(Cl)cc2Cl)cc1)c1ccccc1	-1	1	14	13*	8	0	-6
COc1ccc(CCn2c(=N)c(C(=O)NC3CCCC3)cc3c(=O)n4ccccc4nc32)cc1OC	3	.	.	.	.	24	.
Cc1ccc2cccc(NC(=S)NC(=O)c3ccccc3)c2n1	2	1	-1	-1	6	-27	.
CCOc1ccc(C2C=C(c3ccccc3)Nc3ncnn32)cc1 (centres undefined)	-40	-4	-37	-1	-107	16	.
CCc1cccc(C)c1NC(=O)C1CCCN(S(C)(=O)=O)C1 (centres undefined)	-2	.	.	.	.	19	.
CCOc1ccc(/C=N/NC(=O)C(O)c2ccccc2)c(O)c1 (centres undefined)	?	.	.	.	.	24	.
Cc1nnc(NCCc2ccccc2)c2ccccc12	-1	.	.	.	.	4	.
COc1ccc(/C=C(\NC(=O)c2cccs2)C(=O)NN)cc1OC	2	.	.	.	.	18	.
Cc1ccc2nc(C3CCN(CC(=O)Nc4ccc5c(c4)OCCO5)CC3)[nH]c2c1	-3	-8	5	12*	0	-25	0
COc1ccc2ccccc2c1C1CC(=O)N2CN(C)CSC2=C1C#N (centres undefined)	?	-5	32	0	22	54	.
O=C(NCCc1ccccc1)/C(=C\c1cccc([N+](=O)[O-])c1)NC(=O)c1ccco1	7	.	.	.	.	43	.
COc1ccc(NC(=O)c2nn(C34CC5CC(CC(C5)C3)C4)cc2[N+](=O)[O-])cc1	1	1	4	11*	2	-4	0
COc1ccc(Cl)cc1NC(=O)C/C(C)=N/NC(=O)C(=O)NCc1ccccc1	-1	.	.	.	.	14	.
Cn1ccnc1SCC(=O)Nc1nc2ccccc2s1	0	-1	-3	14*	2	39	5
COc1ccc([N+](=O)[O-])cc1NC(=O)CCN1CCN(CCO)CC1	2	-4	2	19*	-1	12	-2
COc1ccccc1N1CCN(CCCNC(=O)Cn2ncc3c([nH]c4ccccc43)c2=O)CC1	3	.	.	.	.	34	.
Cn1cccc1/C=C1\SC(=Nc2ccc(O)cc2)NC1=O	-1	.	-1	-1	-2	2	.
O=C(NNC(=O)C12CC3CC(CC(C3)C1)C2)[C@@H]1C[C@H]1c1ccccc1	0	1	0	20*	1	-3	1
Cc1onc(-c2ccccc2)c1C(=O)N1CCN(C)CC1	2	-6	0	17*	1	-2	-1
NCCOc1ccccc1OCCN	3	-2	1	12*	-1	20	0
COc1ccc(C(C)=O)cc1COC(=O)c1ccc(S(=O)(=O)N(C)C)cc1	3	-2	-4	3	-2	-13	.
Cc1ccnc(NC(=O)CCCOc2cc(=O)n(C)c3ccccc23)c1	1	5	1	14*	-1	24	46*
CC1(C)Cc2c(C#N)c(NCCO)nc(-c3ccco3)c2CO1	5	.	16	18*	14	24	1
CCOC(=O)C1(N(CC)CC)Sc2cc(C)ccc2NC1=O (centres undefined)	4	4	0	1	-2	41	.
COc1ccc(Nc2nc(N)nc(CSc3nccn3C)n2)cc1	-2	-4	-6	12*	2	-9	1

Screening results (PubChem BioAssay)
